Series [1] in a line: Metabolic stability in human liver microsomes assessed as parent compound remaining after 10 mins by LC-MS/MS analysis. The series is classed as ADME, microsome. To be noted: read-out: Stability. In outline: (§1)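 Compound depletion measured by LC/MS/MS after 10 min at 37 °C in liver microsome preparations (CYP450 and other NADP-dependent enzymes). Values are % of compound remaining; duplicates in a single experiment.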
For orientation: Liver microsomes are a subcellular fraction often used to study metabolism.

Another series concerns the target Cytochrome P450 2D6 (Homo sapiens, UniProt P10635). The series can be described thus: Inhibition of recombinant human CYP2D6 expressed in insect cells microsomes using AMMC as substrate preincubated for 30 mins followed by NADP addition and measured after 45 mins by fluorescence analysis. The series is classed as ADME.
The target of series [2] is T1, C-X-C chemokine receptor type 4 (Homo sapiens, UniProt P61073). Briefly: Agonist activity at CXCR4 in human CCRF-CEM cells assessed as induction of calcium release incubated for 25 mins by calcium flux assay. The series is classed as functional, cell-based. In outline:
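CCRF-CEM T lymphoblasts (endogenous CXCR4) in HBSS/20 mM HEPES/0.1% fatty-acid-free BSA, 40,000 cells/well, dye-loaded 30 min at 37°C, then 15 min at room temperature. Compounds added at final 25,000–0.423 nM (0.5% DMSO) and calcium flux read by FDSS for 90 s.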
For orientation: A change in cytosolic calcium serves as a functional read-out for many receptors and channels.

Series [3] can be described thus: Metabolic stability in mouse liver microsomes assessed as parent compound remaining after 10 mins by LC-MS/MS analysis. The series is classed as ADME, microsome. To be noted: read-out: Stability. In outline:
as §1

The target in series [4] is Muscarinic acetylcholine receptor. The series can be described thus: Antagonist activity at mAChR in human CCRF-CEM cells assessed as inhibition of acetylcholine-induced calcium release preincubated for 25 mins followed by acetylcholine stimulation and measured for 90 secs by calcium flux assay. The series is classed as functional, cell-based. In outline:
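Endogenous muscarinic receptors in CCRF-CEM cells (HBSS/HEPES/BSA buffer, 40,000 cells/well, dye-loaded 30 min at 37°C). Calcium flux recorded 90 s by FDSS. IC50 by 4-parameter logistic fit against an internal control compound; duplicate wells, single experiment.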

Series [5] is described as follows: Permeability of compound at pH 5.5 by PAMPA. The series is classed as ADME. To be noted: read-out: permeability. In outline: (§2)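 Compound from 10 mM DMSO stock diluted 1:100 to 100 µM (1% DMSO) in pH 7.4 or pH 5.5 donor buffer, then filtered. Lipid-coated filter membrane with pH 7.4 acceptor buffer; incubated 4 h at room temperature. UV plate reading gives Pc. Duplicates in two independent experiments unless noted.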

A further series deals with Cytochrome P450 3A4 (Homo sapiens, UniProt P08684). The series can be described thus: Inhibition of human CYP3A4. The series is classed as ADME.
Sequence of Cytochrome P450 3A4 (P08684 whole entry): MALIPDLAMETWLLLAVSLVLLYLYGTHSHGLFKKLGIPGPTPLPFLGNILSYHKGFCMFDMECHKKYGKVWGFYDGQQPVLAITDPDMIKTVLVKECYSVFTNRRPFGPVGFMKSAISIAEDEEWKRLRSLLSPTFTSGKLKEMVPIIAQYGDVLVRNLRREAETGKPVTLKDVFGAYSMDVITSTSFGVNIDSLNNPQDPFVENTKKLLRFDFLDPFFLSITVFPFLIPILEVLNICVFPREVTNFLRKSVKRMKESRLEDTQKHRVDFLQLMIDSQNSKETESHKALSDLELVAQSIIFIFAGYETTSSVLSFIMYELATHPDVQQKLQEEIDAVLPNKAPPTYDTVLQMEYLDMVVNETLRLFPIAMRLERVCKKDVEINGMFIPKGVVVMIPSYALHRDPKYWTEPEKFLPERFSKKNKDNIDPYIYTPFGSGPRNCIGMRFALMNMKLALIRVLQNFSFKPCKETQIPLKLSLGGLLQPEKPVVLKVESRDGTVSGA
Series [6] addresses T1, C-X-C chemokine receptor type 4. The series can be described thus: Antagonist activity at CXCR4 in human CCRF-CEM cells assessed as inhibition of SDF-1alpha-induced calcium release preincubated for 25 mins followed by SDF-1alpha stimulation and measured for 90 secs by calcium flux assay. The series is classed as functional, cell-based.
The target in series [7] is Voltage-gated L-type calcium channel (Homo sapiens, UniProt Q13936+Q13698+Q01668+O60840). Briefly: Antagonist activity at L-type calcium channel (unknown origin). The series is classed as protein assay.
The target of series [8] is Voltage-gated inwardly rectifying potassium channel KCNH2 (Homo sapiens, UniProt Q12809). The series can be described thus: Displacement of [3H]astemizole from human ERG expressed in HEK cell membranes. In outline:
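Binding assay measuring [3H]astemizole displacement in HEK membranes overexpressing hKv11.1.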
For orientation: Displacement assays read how much labelled ligand stays bound in the presence of the test substance.

Series [9] can be described thus: Permeability of compound at pH 7.4 by PAMPA. The series is classed as ADME. To be noted: read-out: permeability. In outline:
as §2

The species entered for a further series is Homo sapiens. Briefly: Selectivity index, ratio of IC50 for antagonist activity at mAChR in human CCRF-CEM cells to IC50 for antagonist activity at CXCR4 in human CCRF-CEM cells. The series is classed as cell-based.

T1 sequence (P61073 whole entry): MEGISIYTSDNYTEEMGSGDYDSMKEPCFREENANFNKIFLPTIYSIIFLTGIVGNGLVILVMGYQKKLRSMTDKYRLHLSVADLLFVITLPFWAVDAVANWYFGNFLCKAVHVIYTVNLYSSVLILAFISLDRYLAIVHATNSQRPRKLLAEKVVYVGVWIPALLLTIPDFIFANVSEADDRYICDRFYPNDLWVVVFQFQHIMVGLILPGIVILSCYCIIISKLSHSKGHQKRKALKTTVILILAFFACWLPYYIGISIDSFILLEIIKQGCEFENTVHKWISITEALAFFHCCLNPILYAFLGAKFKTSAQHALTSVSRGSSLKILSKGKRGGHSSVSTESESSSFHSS
Sequence of Cytochrome P450 2D6 (P10635 whole entry): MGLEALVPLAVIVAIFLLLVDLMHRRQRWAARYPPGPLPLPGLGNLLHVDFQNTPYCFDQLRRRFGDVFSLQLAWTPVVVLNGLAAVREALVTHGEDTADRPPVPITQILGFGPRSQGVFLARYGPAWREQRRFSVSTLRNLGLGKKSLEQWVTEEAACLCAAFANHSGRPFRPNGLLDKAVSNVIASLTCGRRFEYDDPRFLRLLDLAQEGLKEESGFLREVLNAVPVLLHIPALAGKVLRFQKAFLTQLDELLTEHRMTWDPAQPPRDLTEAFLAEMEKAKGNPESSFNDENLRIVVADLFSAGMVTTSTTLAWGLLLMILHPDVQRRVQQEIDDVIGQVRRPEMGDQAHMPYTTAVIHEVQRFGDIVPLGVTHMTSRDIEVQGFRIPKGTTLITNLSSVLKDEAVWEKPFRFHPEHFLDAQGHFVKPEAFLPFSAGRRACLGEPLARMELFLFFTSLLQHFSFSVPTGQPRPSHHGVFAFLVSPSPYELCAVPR
Sequence of Voltage-gated inwardly rectifying potassium channel KCNH2 (Q12809 whole entry): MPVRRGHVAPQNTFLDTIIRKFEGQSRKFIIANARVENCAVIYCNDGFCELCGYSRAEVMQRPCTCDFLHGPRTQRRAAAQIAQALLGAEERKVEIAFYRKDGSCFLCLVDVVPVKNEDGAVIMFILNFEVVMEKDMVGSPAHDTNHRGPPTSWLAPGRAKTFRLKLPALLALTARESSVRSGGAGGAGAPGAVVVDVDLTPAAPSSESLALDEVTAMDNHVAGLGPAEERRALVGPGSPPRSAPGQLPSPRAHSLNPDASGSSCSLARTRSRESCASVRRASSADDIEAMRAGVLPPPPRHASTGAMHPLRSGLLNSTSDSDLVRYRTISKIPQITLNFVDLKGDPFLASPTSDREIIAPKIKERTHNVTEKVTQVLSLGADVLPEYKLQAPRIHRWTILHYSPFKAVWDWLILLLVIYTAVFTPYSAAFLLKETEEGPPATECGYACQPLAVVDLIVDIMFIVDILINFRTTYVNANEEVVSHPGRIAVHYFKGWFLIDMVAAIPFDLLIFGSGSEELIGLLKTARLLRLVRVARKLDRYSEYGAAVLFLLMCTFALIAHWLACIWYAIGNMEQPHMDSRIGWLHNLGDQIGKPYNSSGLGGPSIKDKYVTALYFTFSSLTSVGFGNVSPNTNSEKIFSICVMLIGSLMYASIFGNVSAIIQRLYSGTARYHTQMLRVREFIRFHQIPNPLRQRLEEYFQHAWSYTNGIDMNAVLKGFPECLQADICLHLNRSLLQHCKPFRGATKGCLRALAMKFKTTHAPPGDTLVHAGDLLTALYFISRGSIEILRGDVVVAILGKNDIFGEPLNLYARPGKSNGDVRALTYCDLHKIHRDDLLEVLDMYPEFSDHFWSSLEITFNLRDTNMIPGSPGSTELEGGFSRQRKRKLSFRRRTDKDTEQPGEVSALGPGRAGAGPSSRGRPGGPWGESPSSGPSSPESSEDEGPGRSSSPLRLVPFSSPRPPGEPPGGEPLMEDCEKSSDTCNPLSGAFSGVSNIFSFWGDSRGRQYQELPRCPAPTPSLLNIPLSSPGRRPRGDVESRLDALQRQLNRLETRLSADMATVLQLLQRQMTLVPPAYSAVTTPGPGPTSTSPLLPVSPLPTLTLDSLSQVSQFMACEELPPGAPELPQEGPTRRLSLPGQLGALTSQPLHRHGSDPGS

In general, IC50 refers to the concentration at which inhibition is half-maximal. One may read the EC50 as the concentration needed to bring the measured effect to its halfway point. For `CN(C[C@H]1Cc2c(cccc2N2CCN(c3ncccn3)CC2)CN1)[C@H]1CCCc2cccnc21`, the remaining at 10 min in series [1] came to 35.5%; in [3] it was 35.1%. The IC50 at Cytochrome P450 2D6 stood at 0.508 µM; in [4] it was 0.887 µM; on Cytochrome P450 3A4 it was 3.35 µM; in series [6] it was 0.0307 µM. For the same molecule, the EC50 in series [2] was greater than 30 µM. In addition, the Papp in series [5] was 36 ×10⁻⁶ cm/s.

Take `CN(C[C@H]1Cc2c(cccc2N2CCNCC2)CN1)[C@H]1CCCc2cccnc21`: the results for the remaining at 10 min in series [1] and in [3] were 99.7% and 19.9%, respectively. In addition, the IC50 was greater than 20 µM at Cytochrome P450 2D6; greater than 80 µM in series [7]; 20.3 µM in [8]; 7.18 µM in series [4]; greater than 20 µM on Cytochrome P450 3A4; 0.00608 µM in [6]. Besides, the EC50 in series [2] was greater than 30 µM.

Consider `CN(C[C@H]1Cc2c(cccc2N2CCN(C3CC3)CC2)CN1)[C@H]1CCCc2cccnc21`, for which the remaining at 10 min in series [1] was determined as 15.5%; in [3], 7%. The IC50 on Cytochrome P450 2D6 was 6.09 µM; in series [4], greater than 33.3 µM; against Cytochrome P450 3A4, 4.23 µM; in [6], 0.0235 µM. Besides, the Papp in [9] was 26.5 ×10⁻⁶ cm/s. For the same molecule, in series [2], the EC50 was greater than 30 µM.

As for `CCN1CCN(c2cccc3c2C[C@H](CN(C)[C@H]2CCCc4cccnc42)NC3)CC1`, the remaining at 10 min in series [1] is 0%; in series [3], 18.8%. The IC50 on Cytochrome P450 2D6 is greater than 20 µM; in series [4] it was greater than 33.3 µM; at Cytochrome P450 3A4 it was greater than 20 µM; in [6], 0.0138 µM. For the same molecule, in [9], the Papp was 20.5 ×10⁻⁶ cm/s. Also, the EC50 in [2] was greater than 30 µM.

Consider `CN(C[C@H]1Cc2c(cccc2N2CCN(Cc3ccccn3)CC2)CN1)[C@H]1CCCc2cccnc21`, for which the values for the remaining at 10 min in series [1] and in series [3] were 4.2% and 40.4%, respectively. The IC50 was determined as 11 µM on Cytochrome P450 2D6, 10.8 µM in series [4], 6.79 µM at Cytochrome P450 3A4 and 0.00447 µM in series [6]. Further, in [2], the EC50 was greater than 30 µM. The Papp in series [5] came out at 8.2 ×10⁻⁶ cm/s.

Consider `CN(C[C@H]1Cc2c(cccc2N2CCN(c3cccc(C(F)(F)F)c3)CC2)CN1)[C@H]1CCCc2cccnc21`, for which the remaining at 10 min in series [1] stood at 90.3%; in series [3], 72.3%. The IC50 was 6.48 µM at Cytochrome P450 2D6, 9.25 µM in [4], 2.21 µM against Cytochrome P450 3A4 and greater than 16.7 µM in [6]. Moreover, in series [9], the Papp came out at 14.1 ×10⁻⁶ cm/s. In [2], the EC50 was greater than 30 µM.

Consider `CC(C)N(C[C@H]1Cc2c(cccc2N2CCNCC2)CN1)[C@H]1CCCc2cccnc21`, for which the remaining at 10 min in series [1] came to 75%; in series [3], 91%. Further, the IC50 is greater than 20 µM on Cytochrome P450 2D6, 8.34 µM in [4], greater than 20 µM on Cytochrome P450 3A4 and 0.364 µM in [6]. For the same molecule, in [9], the Papp amounted to 1.6 ×10⁻⁶ cm/s. The EC50 in series [2] was greater than 30 µM.

As for `OCCN(C[C@H]1Cc2c(cccc2N2CCNCC2)CN1)[C@H]1CCCc2cccnc21`, the remaining at 10 min in series [1] was 94.4%; in series [3], 60.3%. In addition, the IC50 on Cytochrome P450 2D6 is greater than 20 µM; in [4] it was greater than 33.3 µM; at Cytochrome P450 3A4, greater than 20 µM; in series [6] it was 0.195 µM. The Papp in series [9] was 1.1 ×10⁻⁶ cm/s. Moreover, in series [2], the EC50 is greater than 30 µM.

Consider `CN(C[C@H]1Cc2c(cccc2N2CCN(c3ccccn3)CC2)CN1)[C@H]1CCCc2cccnc21`, for which the remaining at 10 min in series [1] turned out to be 27.4%; in series [3] it was 46.1%. Also, the IC50 on Cytochrome P450 2D6 turned out to be 2.52 µM; in series [4], 1.98 µM; against Cytochrome P450 3A4 it was 3.16 µM; in [6], 0.0179 µM. Also, the EC50 in series [2] was greater than 30 µM. Moreover, the Papp in series [5] worked out at 12.9 ×10⁻⁶ cm/s.

On to `CN(C[C@H]1Cc2c(cccc2N2CCN3CCC[C@@H]3C2)CN1)[C@H]1CCCc2cccnc21`, for which the remaining at 10 min is 52.2% in [1] and 36.7% in series [3]. Besides, the IC50 at Cytochrome P450 2D6 was greater than 20 µM; in [4] it was 26.1 µM; against Cytochrome P450 3A4 it was greater than 20 µM; in series [6], 0.00359 µM. In addition, in series [9], the Papp was found to be 74 ×10⁻⁶ cm/s. Also, the EC50 in series [2] was greater than 30 µM. Also, the Ratio IC50 in the series listed under Homo sapiens is greater than 5000.

Values taken from ChEMBL document CHEMBL4152343, “Design, Synthesis, and Pharmacological Evaluation of Second-Generation Tetrahydroisoquinoline-Based CXCR4 Antagonists with Favorable ADME Properties” (J Med Chem, 2018).
